“And” between values parts separate entries of the source, which are not always exact repeats. Equal values may be shown once.
What was measured:
Format in all cases: functional, Rattus norvegicus, Hippocampus
[1] = Evaluation for reversing the inhibitory effects of Fumonisin B1(FB1) on accelerated axonal growth of hippocampal neurons.
Method in brief: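 E18 Wistar rat hippocampal neurons, trypsin-dissociated and plated at low density on poly-L-lysine cover slips over a glial monolayer in serum-free N2 MEM. At 48 h: bFGF 1 ng/mL plus FB1 10 μM (Hepes stock) with or without analogue 5 μM (ethanol, ≤1% final). At 51 h, fixed in glutaraldehyde and axonal branch points/cell counted by phase contrast. Values normalized to 48 h; mean ± SEM of three cultures, 50 cells per cover slip, two cover slips per treatment; p values reported.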

[2] = Inability to reverse inhibitory effect of D-threo-1-phenyl-2-decanoylamino-3-morpholino-1-propanol(PDMP) on accelerated axonal growth of hippocampal neurons, number of axonal branch points/ cell at 51 hour (P value)
Method in brief: (§1)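 Rat (E18 Wistar) hippocampal neurons cultured at low density over glia in serum-free N2 MEM. Treated at 48 h with bFGF 1 ng/mL, PDMP 50 μM final (Hepes stock) and with or without analogue 5 μM from ethanol (≤1% final). Axonal branch points/cell counted by phase contrast after glutaraldehyde fixation at 51 h and normalized to 48 h. Mean ± SEM of three cultures, 50 cells × two cover slips; p values vs bFGF or bFGF+PDMP.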

[3] = Inability to reverse inhibitory effect of D-threo-1-phenyl-2-decanoylamino-3-morpholino-1-propanol(PDMP) on accelerated axonal growth of hippocampal neurons (P value); method in brief: as §1

Row | Compound | No. of axonal points [1] | No. of axonal points [2] | No. of axonal points [3]
1 | CCCCCC(=O)N[C@@H](CO)[C@H](O)/C=C/c1ccc(F)cc1 | 1.5 |  | 
2 | CCCCCCCCCCCCC/C=C/[C@@H](O)[C@H](CO)NC(=O)CCCCCNc1ccc([N+](=O)[O-])c2nonc12 | <1.66 and 1.46 | 0.86 and 1.08 | 
3 | CCCCCCC/C=C/[C@@H](F)[C@H](CO)NC(=O)CCCCC | 1.39 | 1.12 | 
4 | CCCCCC(=O)N[C@@H](CO)[C@H](O)/C=C/c1ccccc1 | 2.09 | 0.92 | 
5 | CCCCCC(=O)N[C@@H](CO)[C@H](O)/C=C/c1ccc(CCCCC)cc1 | 1.54 |  | 
6 | CCCCCc1ccc(/C=C/[C@@H](O)[C@H](CO)NC(=O)CCC)cc1 | 1.83 |  | 
7 | CCCCCc1ccc(/C=C/[C@@H](O)[C@H](CO)NC(C)=O)cc1 | 1.67 |  | 
8 | CCCCCC(=O)N[C@@H](CO)[C@H](O)/C=C/c1ccc(OC)cc1 | 1.35 |  | 
9 | CCCCCCC/C=C/[C@H](O)[C@H](CO)NC(=O)CCCCC | 1.11 |  | 
10 | CCCCCCC/C=C/[C@@H](O)[C@H](CO)NC(=O)CCCCC | 1.43 |  | 
11 | CCCCCCCCCCCCC/C=C/[C@H](O)[C@H](CO)NC(=O)CCCCCNc1ccc([N+](=O)[O-])c2nonc12 | <1.01 and <1.06 | 1.06 | 0.94
12 | CCCCCC(=O)N[C@@H](CO)[C@H](O)/C=C/c1cccs1 | 1.38 | 1.04 | 
13 | CCCCCC(=O)N[C@@H](CO)[C@H](O)/C=C/c1ccc(C)cc1 | 1.46 |  | 
14 | CCCCCCC/C=C/[C@H](F)[C@H](CO)NC(=O)CCCCC | 1.29 | 1.16 | 

From ChEMBL document CHEMBL1133505, “Synthesis and biological evaluation of ceramide analogues with substituted aromatic rings or an allylic fluoride in the sphingoid moiety” (2000)
